Laboratory results reported in ChEMBL document CHEMBL1817572, “New, potent, selective, and short-acting peptidic V1a receptor agonists” (J Med Chem, 2011).
Numbered stars: 1 amine (or outer) side, 2 acyl side, 3 side chain; on linkers, the order of the positions; unused ones are H or OH. Bridge positions count the residues as written; N and C are the ends. Square brackets hold non-standard residues; d marks the D form. Peptide text beside a SMILES is read from it. * marks the point of attachment. Orn(Me) = CN(CCC[C@H](N[*:1])C(=O)[*:2])[*:3]; Ala(cPent) = N[C@@H](CC1CCCC1)C(=O)O; Orn(Pr) = CCCNCCC[C@H](N)C(=O)O; Aad = N[C@@H](CCCC(=O)O)C(=O)O; Cha = N[C@@H](CC1CCCCC1)C(=O)O; NH(3-hydroxypropyl) = OCCCN*; Orn = NCCC[C@H](N)C(=O)O; Dab = NCC[C@H](N)C(=O)O

Legend:
[1] = biological target: Vasopressin V1a/V2 (Homo sapiens) (UniProt P30518+P37288); experiment: Selectivity ratio of EC50 for human vasopressin V2 receptor to EC50 for human vasopressin V1a receptor
Vasopressin V1a receptor [2] = biological target: T1, Vasopressin V1a receptor (Homo sapiens, UniProt P37288); experiment: Agonist activity at recombinant human vasopressin V1a receptor expressed in HEK293 cells by luciferase reporter gene assay; assay type: functional, cell-based; conditions: read-out: EC50
Target sequence in this assay (P37288 whole entry): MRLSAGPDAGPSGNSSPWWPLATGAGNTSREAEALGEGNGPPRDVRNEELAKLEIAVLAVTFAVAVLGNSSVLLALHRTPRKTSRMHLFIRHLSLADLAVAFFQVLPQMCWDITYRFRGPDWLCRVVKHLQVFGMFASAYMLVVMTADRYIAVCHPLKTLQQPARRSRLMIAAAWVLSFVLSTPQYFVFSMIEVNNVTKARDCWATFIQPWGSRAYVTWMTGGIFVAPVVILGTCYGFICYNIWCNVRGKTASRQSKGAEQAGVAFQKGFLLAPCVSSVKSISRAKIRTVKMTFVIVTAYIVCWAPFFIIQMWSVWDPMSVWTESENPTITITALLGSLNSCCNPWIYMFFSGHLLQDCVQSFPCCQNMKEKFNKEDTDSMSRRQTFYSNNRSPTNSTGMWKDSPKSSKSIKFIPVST

Vasopressin V1b receptor = biological target: T2, Vasopressin V1b receptor (Homo sapiens, UniProt P47901); experiment: Agonist activity at recombinant human vasopressin V1b receptor expressed in Flp-In-293 cells by luciferase reporter gene assay; assay type: functional, cell-based; conditions: read-out: EC50
T2 sequence (P47901 whole entry): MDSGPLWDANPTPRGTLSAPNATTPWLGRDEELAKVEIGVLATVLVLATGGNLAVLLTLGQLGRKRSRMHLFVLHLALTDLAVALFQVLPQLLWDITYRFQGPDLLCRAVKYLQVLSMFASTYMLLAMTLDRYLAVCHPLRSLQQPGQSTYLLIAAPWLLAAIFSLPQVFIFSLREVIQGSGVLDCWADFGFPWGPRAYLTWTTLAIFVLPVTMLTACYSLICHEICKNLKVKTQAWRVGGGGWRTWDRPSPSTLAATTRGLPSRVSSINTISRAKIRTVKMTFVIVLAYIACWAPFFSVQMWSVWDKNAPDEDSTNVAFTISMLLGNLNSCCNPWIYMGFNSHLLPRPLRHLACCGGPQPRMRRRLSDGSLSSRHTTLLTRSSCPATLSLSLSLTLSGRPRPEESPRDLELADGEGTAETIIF
Summary of the method: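 Reporter gene assays in HEK293 cells transiently cotransfected with V1a (human or rat) or human V2 receptor vector plus NFAT-luciferase (V1a) or CRE-luciferase (V2) reporter; V1b in Flp-In-293 stably expressing receptor, OT in CHO-K1 stably expressing receptor, both transiently transfected with NFAT-luciferase. Two days post-transfection, peptides added for 5 h at 37 °C, lysis with luciferin, luminescence read.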

Vasopressin V2 receptor [3] = biological target: T3, Vasopressin V2 receptor (Homo sapiens, UniProt P30518); experiment: Agonist activity at recombinant human vasopressin V2 receptor expressed in HEK293 cells by luciferase reporter gene assay; assay type: functional, cell-based
Oxytocin receptor = biological target: T4, Oxytocin receptor (Homo sapiens, UniProt P30559); experiment: Agonist activity at human OT receptor expressed in CHO-K1 cells by luciferase reporter gene assay; assay type: functional, cell-based
T4 sequence (P30559 whole entry): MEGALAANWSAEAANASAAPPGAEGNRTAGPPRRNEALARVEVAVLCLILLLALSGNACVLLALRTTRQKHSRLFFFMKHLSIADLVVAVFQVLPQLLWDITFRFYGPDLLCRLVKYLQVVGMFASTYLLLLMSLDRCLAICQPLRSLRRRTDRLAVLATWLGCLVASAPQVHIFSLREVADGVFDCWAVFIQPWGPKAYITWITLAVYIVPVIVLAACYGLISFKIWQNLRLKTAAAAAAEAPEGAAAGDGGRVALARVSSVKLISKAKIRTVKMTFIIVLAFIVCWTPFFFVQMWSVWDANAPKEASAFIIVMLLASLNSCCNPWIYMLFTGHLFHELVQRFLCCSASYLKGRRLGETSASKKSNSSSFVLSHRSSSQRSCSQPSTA

Homo sapiens [4] = organism: Homo sapiens; experiment: Selectivity ratio of EC50 for human vasopressin V1b receptor to EC50 for human vasopressin V1a receptor
Homo sapiens [5] = organism: Homo sapiens; experiment: Selectivity ratio of EC50 for human oxytocin receptor to EC50 for human vasopressin V1a receptor
Vasopressin V1a receptor [6] = biological target: Vasopressin V1a receptor (Rattus norvegicus, UniProt P30560); experiment: Agonist activity at recombinant rat vasopressin V1a receptor expressed in HEK293 cells by luciferase reporter gene assay; assay type: functional, cell-based; conditions: read-out: EC50
Rattus norvegicus [7] = experiment: Vasoconstriction in Wistar rat assessed as assessed as decay in vasopressive duration of action at 3 nmol/kg, iv bolus measured over 10 sec interval; assay type: functional
Summary of the method: (§1)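 Fasted male Wistar rats (206–340 g) under isoflurane, then thiobutabarbital 150 mg/kg ip, ventilated, 37–38 °C, with carotid pressure and jugular dosing. Dibenamine 1.8 mg/rat iv pretreatment. Sequence: iv boluses (0.5 mL/kg) of heparinized vehicle, then two reference doses of 0.1 nmol/kg, then two test doses; one matches the reference diastolic pressure rise. Relative duration = reference decay rate / test decay rate; mean ± SEM.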

Vasopressin V2 receptor [8] = biological target: T3, Vasopressin V2 receptor; experiment: Partial agonist activity at recombinant human vasopressin V2 receptor expressed in HEK293 cells by luciferase reporter gene assay; assay type: functional, cell-based
Summary of the method: (§2)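 Same luciferase reporter systems (OT in stable CHO-K1, V1b in stable Flp-In-293, each with transient NFAT-luciferase; V1a in HEK293 with NFAT-luciferase, V2 in HEK293 with CRE-luciferase). Peptides added for 5 h at 37 °C two days post-transfection, luminescence read. Partial agonism means efficacy <70%.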

Rattus norvegicus [9] = experiment: Vasoconstriction in Wistar rat assessed as assessed as decay in vasopressive duration of action at 2 nmol/kg, iv bolus measured over 10 sec interval; assay type: functional; summary of the method: as §1
Rattus norvegicus [10] = experiment: Vasoconstriction in Wistar rat assessed as decay in vasopressive duration of action at 0.3 nmol/kg, iv bolus measured over 10 sec interval; assay type: functional; parameters: unit not given here
[11] = biological target: T5, Oxytocin receptor (Homo sapiens) (UniProt P30559); experiment: Partial agonist activity at human OT receptor expressed in CHO-K1 cells by luciferase reporter gene assay; assay type: functional, cell-based; summary of the method: as §2
T5 sequence (whole entry): T4 sequence (P30559 whole entry)

Vasopressin V1a receptor [12] = biological target: T1, Vasopressin V1a receptor; experiment: Partial agonist activity at recombinant human vasopressin V1a receptor expressed in HEK293 cells by luciferase reporter gene assay; assay type: functional, cell-based; summary of the method: as §2
Target sequence in this assay (P37288 whole entry, looked up): as the sequence (P37288 whole entry) above

Vasopressin V1a/V2 (Homo sapiens), sequence (P30518 whole entry, looked up): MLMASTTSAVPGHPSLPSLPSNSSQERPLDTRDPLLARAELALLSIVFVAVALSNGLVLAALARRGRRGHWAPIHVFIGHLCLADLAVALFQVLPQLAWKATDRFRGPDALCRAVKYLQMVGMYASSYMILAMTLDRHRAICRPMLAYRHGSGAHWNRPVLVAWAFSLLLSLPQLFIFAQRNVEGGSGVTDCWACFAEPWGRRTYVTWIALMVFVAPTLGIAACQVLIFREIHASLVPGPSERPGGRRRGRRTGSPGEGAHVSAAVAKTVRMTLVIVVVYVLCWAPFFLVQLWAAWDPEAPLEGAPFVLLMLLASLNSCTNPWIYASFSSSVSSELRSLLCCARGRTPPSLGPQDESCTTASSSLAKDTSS
Vasopressin V1a/V2 (Homo sapiens), sequence (P37288 whole entry, looked up): as the sequence (P37288 whole entry) above
T3 sequence (P30518 whole entry): as the sequence (P30518 whole entry, looked up) above
Vasopressin V1a receptor (Rattus norvegicus, UniProt P30560), sequence (P30560 whole entry): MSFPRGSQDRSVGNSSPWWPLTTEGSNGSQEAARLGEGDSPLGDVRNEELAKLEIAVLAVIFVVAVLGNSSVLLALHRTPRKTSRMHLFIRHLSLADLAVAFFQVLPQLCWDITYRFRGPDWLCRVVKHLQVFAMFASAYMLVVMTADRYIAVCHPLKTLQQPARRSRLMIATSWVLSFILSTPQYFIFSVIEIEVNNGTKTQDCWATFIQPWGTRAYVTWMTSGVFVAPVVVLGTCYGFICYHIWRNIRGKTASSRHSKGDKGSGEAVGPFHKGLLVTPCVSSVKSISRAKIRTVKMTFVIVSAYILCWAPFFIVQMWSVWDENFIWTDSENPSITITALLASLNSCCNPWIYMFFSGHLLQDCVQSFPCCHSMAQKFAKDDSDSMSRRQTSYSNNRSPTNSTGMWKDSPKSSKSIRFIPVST

| SMILES | Ratio EC50 [1] | EC50 (Vasopressin V1a receptor [2]) [nM] | EC50 (Vasopressin V1b receptor) [nM] | EC50 (Vasopressin V2 receptor [3]; read-out: EC50) [nM] | EC50 (Oxytocin receptor; cho-k1, read-out: EC50) [nM] | EC50 (Oxytocin receptor; read-out: pEC50 (converted)) [nM] | Ratio EC50 (Homo sapiens [4]) | Ratio EC50 (Homo sapiens [5]) | EC50 (Vasopressin V1a receptor [6]) [nM] | Efficacy (Vasopressin V2 receptor [8]) [%] | EC50 (Vasopressin V2 receptor [3]; hek293, read-out: EC50) [nM] | EC50 (Vasopressin V2 receptor [3]; read-out: pEC50 (converted)) [nM] | Efficacy (Vasopressin V1a receptor [12]) [%] | Time (Rattus norvegicus [7]) [unitless ratio] | Time (Rattus norvegicus [9]) [unitless ratio] | Time (Rattus norvegicus [10]) | EC50 (Oxytocin receptor; read-out: EC50) [nM] | Efficacy [11] [%] |
| --- | --- | --- | --- | --- | --- | --- | --- | --- | --- | --- | --- | --- | --- | --- | --- | --- | --- | --- |
| CC[C@H](C)[C@@H]1NC(=O)[C@H](CC2CCCCC2)NC(=O)[C@@H](N)CSSC[C@@H](C(=O)N2CCC[C@H]2C(=O)N[C@@H](CCN)C(=O)NCC(N)=O)NC(=O)[C@H](CC(N)=O)NC(=O)[C@H](CCC(N)=O)NC1=O (H-C[Cha]IQNCP[Dab]G-NH2; disulfide 1-6) | 3000 | 0.25 | 8 | 760 | > 10000 | > 10000 | 32 | > 40000 | 2.1 | – | – | – | – | – | 3.1 | – | – | – |
| CC[C@H](C)[C@@H]1NC(=O)[C@H](Cc2ccccc2)NC(=O)[C@@H](N)CSSC[C@@H](C(=O)N2CCC[C@H]2C(=O)N[C@@H](CCCNC(C)C)C(=O)NCC(N)=O)NC(=O)[C@H](CC(N)=O)NC(=O)[C@H](CCCC(N)=O)NC1=O [SELEPRESSIN] | 1100 | 2.4 | 340 | 2700 | – | 1100 | 140 | 450 | 0.55 | < 70 | – | – | – | – | – | 1.4 | 1100 | < 70 |
| CC[C@H](C)[C@@H]1NC(=O)[C@H](Cc2ccccc2)NC(=O)[C@@H](N)CSSC[C@@H](C(=O)N2CCC[C@H]2C(=O)N[C@@H](CCCNC)C(=O)NCC(N)=O)NC(=O)[C@H](CC(N)=O)NC(=O)[C@H](CCC(N)=O)NC1=O (H-CFIQNCP[Orn(Me)]G-NH2; disulfide 1-6) | 500 | 0.26 | 74 | 130 | – | – | 280 | 61 | 0.29 | – | – | – | – | – | – | 2.6 | 16 | < 70 |
| CCCNCCC[C@H](NC(=O)[C@@H]1CCCN1C(=O)[C@@H]1CSSC[C@H](N)C(=O)N[C@@H](Cc2ccccc2)C(=O)N[C@@H]([C@@H](C)CC)C(=O)N[C@@H](CCC(N)=O)C(=O)N[C@@H](CC(N)=O)C(=O)N1)C(=O)NCC(N)=O (H-CFIQNCP[Orn(Pr)]G-NH2; disulfide 1-6) | 660 | 0.21 | 38 | 140 | – | – | 180 | 150 | 0.1 | – | – | – | – | – | – | 1.9 | 32 | – |

Continued, in another order:

| Ratio EC50 [1] | EC50 (Vasopressin V1a receptor [2]) [nM] | EC50 (Vasopressin V1b receptor) [nM] | EC50 (Vasopressin V2 receptor [3]; read-out: EC50) [nM] | EC50 (Oxytocin receptor; cho-k1, read-out: EC50) [nM] | EC50 (Oxytocin receptor; read-out: pEC50 (converted)) [nM] | Ratio EC50 (Homo sapiens [4]) | Ratio EC50 (Homo sapiens [5]) | EC50 (Vasopressin V1a receptor [6]) [nM] | Efficacy (Vasopressin V2 receptor [8]) [%] | EC50 (Vasopressin V2 receptor [3]; hek293, read-out: EC50) [nM] | EC50 (Vasopressin V2 receptor [3]; read-out: pEC50 (converted)) [nM] | Efficacy (Vasopressin V1a receptor [12]) [%] | SMILES | Time (Rattus norvegicus [7]) [unitless ratio] | Time (Rattus norvegicus [9]) [unitless ratio] | Time (Rattus norvegicus [10]) | EC50 (Oxytocin receptor; read-out: EC50) [nM] | Efficacy [11] [%] |
| --- | --- | --- | --- | --- | --- | --- | --- | --- | --- | --- | --- | --- | --- | --- | --- | --- | --- | --- |
| 590 | 2.7 | 21 | 1600 | > 10000 | > 10000 | 7.7 | > 3700 | 4.8 | < 70 | – | – | – | CCNC(=O)C[C@@H]1NC(=O)[C@H]([C@@H](C)CC)NC(=O)[C@H](Cc2ccccc2)NC(=O)[C@@H](N)CSSC[C@@H](C(=O)N2CCC[C@H]2C(=O)N[C@@H](CCN)C(=O)NCC(N)=O)NC(=O)[C@H](CC(N)=O)NC1=O (H-CFID(NHEt)NCP[Dab]G-NH2; disulfide 1-6) | 1.3 | – | – | – | – |
| > 7100 | 1.4 | 29 | – | > 10000 | > 10000 | 20 | > 7100 | 8.2 | – | > 10000 | > 10000 | – | CC[C@H](C)[C@@H]1NC(=O)[C@H](Cc2ccccc2)NC(=O)[C@@H](N)CSSC[C@@H](C(=O)N2CCC[C@H]2C(=O)N[C@@H](CCCN)C(=O)NCC(N)=O)NC(=O)[C@H](CC(N)=O)NC(=O)[C@H](CC(N)=O)NC1=O (H-CFINNCP[Orn]G-NH2; disulfide 1-6) | 1.4 | – | – | – | – |
| 1500 | 0.8 | 20 | 1200 | > 10000 | > 10000 | 25 | > 12000 | 4.2 | – | – | – | – | CC[C@H](C)[C@@H]1NC(=O)[C@H](CC2CCCC2)NC(=O)[C@@H](N)CSSC[C@@H](C(=O)N2CCC[C@H]2C(=O)N[C@@H](CCN)C(=O)NCC(N)=O)NC(=O)[C@H](CC(N)=O)NC(=O)[C@H](CCC(N)=O)NC1=O (H-C[Ala(cPent)]IQNCP[Dab]G-NH2; disulfide 1-6) | 2.3 | – | – | – | – |
| 1700 | 0.9 | 46 | 1600 | > 10000 | > 10000 | 51 | > 11000 | 0.34 | < 70 | – | – | < 70 | CC[C@H](C)[C@@H]1NC(=O)[C@H](Cc2ccccc2)NC(=O)[C@@H](N)CSSC[C@@H](C(=O)N2CCC[C@H]2C(=O)N[C@@H](CCCN)C(=O)NCC(N)=O)NC(=O)[C@H](CC(N)=O)NC(=O)[C@H](CCCC(N)=O)NC1=O (H-CFI[Aad](NH2)NCP[Orn]G-NH2; disulfide 1-6) | – | 3.4 | – | – | – |
| > 4700 | 2.1 | 19 | – | > 10000 | > 10000 | 9 | > 4700 | 2.7 | – | > 10000 | > 10000 | – | CC[C@H](C)[C@@H]1NC(=O)[C@H](Cc2ccccc2)NC(=O)[C@@H](N)CSSC[C@@H](C(=O)N2CCC[C@H]2C(=O)N[C@@H](CCCN)C(=O)NCC(N)=O)NC(=O)[C@H](CC(N)=O)NC(=O)[C@H](CC(=O)NCCCO)NC1=O (H-CFID(NH(3-hydroxypropyl))NCP[Orn]G-NH2; disulfide 1-6) | – | 1.7 | – | – | – |
